MrgX1 allo act: allosterically activates human MrgX1 receptor signaling. Q96LB2. MrgX1-HEK293, Fluo-4 calcium flux, FDSS; active compounds read high. B-score at 10 µM. 310,000 tested, 0.63% active;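 active means plate-corrected calcium response at least 3 library SD above typical, normal starting fluorescence, not activating the receptor alone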;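 further: compound read alongside a low EC10 to EC30 dose of BAM8-22 agonist; peak minus trough fluorescence over baseline measured at the second addition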
Target sequence (Q96LB2 whole entry, looked up): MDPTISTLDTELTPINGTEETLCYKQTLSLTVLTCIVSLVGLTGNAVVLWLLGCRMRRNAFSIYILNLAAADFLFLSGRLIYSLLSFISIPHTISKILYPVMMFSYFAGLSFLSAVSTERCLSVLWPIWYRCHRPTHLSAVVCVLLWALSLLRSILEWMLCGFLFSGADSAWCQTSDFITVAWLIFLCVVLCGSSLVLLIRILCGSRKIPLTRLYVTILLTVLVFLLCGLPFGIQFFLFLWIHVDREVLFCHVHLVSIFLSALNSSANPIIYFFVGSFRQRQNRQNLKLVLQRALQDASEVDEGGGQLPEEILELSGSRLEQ
RGS4 pot: RGS4 potentiation or activation | B-score at 10 µM | 310,000 tested, 0.92% active | HEK293 M3R/inducible RGS4, carbachol calcium flux Fluo4; active compounds read low;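 active means B-score of the integrated calcium signal more than 4 SD below the library mean, with starting fluorescence not abnormally high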;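 further: negative B-score means reduced calcium response which marks RGS4 activation or potentiation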
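Material: Inducible-RGS4 HEK293 cells carrying M3 receptor; also added: carbachol at ECmax as muscarinic agonist stimulus; incubation: compound preincubation 20 min at room temperature before agonist; signal: Fluo4-AM (2 µM) calcium-flux fluorescence, kinetic read; measure: integrated calcium ratio converted to B score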
MrgX1 ag: human MrgX1 receptor agonism, primary screen | Q96LB2 | MrgX1-HEK293 cells, Fluo-4 calcium fluorescence, agonist mode; active compounds read high | B-score at 10 µM | 310,000 tested, 0.44% active | AID 588627;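 active means calcium response B-score plate-corrected fluorescence ratio at least 3 library SD, with starting fluorescence B-score inside 5 SD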
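Test system: HEK293 cells stably expressing human MrgX1 receptor; Input: fifteen thousand cells per well; Dosing: compound delivered in addition one of three; Schedule: overnight seeding, then 1 h dark dye loading; Technique: Fluo-4 NW calcium fluorescence; Measure: B-scored fluorescence response ratio; Controls: positive and negative controls per plate.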
MrgX1 antag: antagonists of human MrgX1 receptor | Q96LB2 | MRGX1-HEK293 calcium flux, Fluo-4, BAM8-22 antagonism; active compounds read low | B-score at 10 µM | 310,000 tested, 1.3% active | AID 588676;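 active means calcium-response B-score plate-corrected more than 3 library SD below zero, starting fluorescence within 5 deviations, no agonist response on first addition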;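 further: peak minus trough fluorescence over baseline after final BAM8-22 challenge near maximal dose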
RGS4 block: inhibitors of human RGS4. B-score at 10 µM. P49798. 310,000 tested, 0.45% active. HEK293 M3R/RGS4 inducible, Fluo-4 calcium flux; active compounds read high; triggered by carbachol at its EC20;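 active means B-score, a plate-corrected calcium signal, over three deviations above library mean, with baseline fluorescence within five deviations of library mean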;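 further: RGS4 expression induced by doxycycline in cells with stable M3 receptor; B-score is computed from the integrated fluorescence ratio over baseline after carbachol; higher B-score means a larger calcium signal and so more RGS4 inhibition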
Target sequence (P49798 whole entry, looked up): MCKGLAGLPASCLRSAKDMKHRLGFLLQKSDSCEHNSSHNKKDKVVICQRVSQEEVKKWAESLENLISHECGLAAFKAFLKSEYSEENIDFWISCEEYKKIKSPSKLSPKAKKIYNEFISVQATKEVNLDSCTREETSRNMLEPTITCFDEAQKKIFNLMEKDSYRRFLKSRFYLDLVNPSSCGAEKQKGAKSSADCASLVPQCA
* hit, by the source's call; i = inactive; x = not tested or not shown; ! = not confirmed by another sample. Rows were chosen to be rich in hits. Some 3.5% of all compounds tested hit in one or more screens of this group.

SMILES	MrgX1 allo act	RGS4 pot	MrgX1 ag	MrgX1 antag	RGS4 block
CCCCNc1c(-c2ccc(OC)c(SC3CCCCC3)c2)nc2cnccn12	i	-10*	i	i	i
S=C(N/N=C1\C2CN3CCN(C2)CC1(c1ccccc1)C3)Nc1ccccc1	i	i	i	i	i
O=C(Nc1ccnn1C1CCN(Cc2ccccc2F)CC1)C1CCCC1	i	i	i	i	i
COc1ccccc1C(=O)NNC1=C(C(=O)C(F)(F)F)CCC1	i	i	39*	i	i
CCN(CC)S(=O)(=O)c1ccc(Nc2nc3ccccc3n3nnnc23)cc1	14*	i	i	-6.8*	i
Cc1[nH][nH]c(=O)c1C(c1ccc(Cl)cc1)c1c(C)[nH][nH]c1=O	i	i	i	i	i
Cc1ccccc1OC1CCN(C(=O)c2cc(COc3ccccc3)on2)CC1	i	i	i	i	i
CCOc1ccc(NC(=O)CN(C)C(=O)CCNC(=O)c2ccc(Br)cc2)cc1OCC	i	i	i	i	i
N#C/C(=C\c1ccc(C#N)cc1)C(=O)N1CCCC1	i	i	i	i	5.1*
c1ccc2c(c1)[nH]c1c(N3CCCC3)ncnc12	i	i	i	i	i
N#Cc1nccnc1S(=O)(=O)c1cccs1	i	-7.8*	i	i	i
COc1ccccc1/C=C/C(=O)OCC(=O)NCc1ccco1	i	i	i	i	i
Cc1nc2ccccc2c2oc(C(=O)N3CCN(c4ccc([N+](=O)[O-])cc4)CC3)cc12	6.6*	i	i	i	i
C#CCOCCOCCOCCNc1nc(N2CCN(C(=O)[C@H](Cc3cc4ccccc4[nH]3)n3cc(C(N)CC(C)C)nn3)CC2)nc(N2CCN(C(=O)[C@H](CCC(=O)O)n3cc(C(N)[C@H](C)CC)nn3)CC2)n1 (stereo partly specified)	8.9*	i	i	i	i
COc1ccccc1Oc1ccc(S(=O)(=O)N2CCCCC2C)cc1 (stereo unspecified)	i	i	i	i	i
CCCCN(C)C(=S)Nc1ccsc1C(=O)OC	i	i	i	i	i
Cc1cc(Cl)ccc1OCC(=O)NN1C(=O)C2C3C=CC(C3)C2C1=O (stereo unspecified)	i	i	i	-6.1*	i
CN(C)CC/C=C1/c2ccccc2CS(=O)(=O)c2ccccc21	i	i	i	i	i
C[N+](C)(C)CCOC(=O)C1(c2ccccc2)CCCC1	i	-8.2*	i	i	i
O=C1c2ccccc2C(=O)C1c1ccc(Cl)cc1	i	i	i	-6.5*	i
C/C(=C/C#N)Nc1ccc(C)cc1	12*	i	i	i	i
CC(C)CC(NC(=O)c1ccccc1)C(=O)N/N=C/c1ccco1 (stereo unspecified)	i	i	30*	i	i
O=C1[C@@H]2CSCN2C(=O)CN1Cc1c(F)cccc1Cl	i	i	i	i	i
Cc1ccc(/C=C/C(=O)c2ccc(O)cc2)cc1	i	i	i	i	i
CC(=O)Oc1ccc(N2C(=O)C3C4C=CC(CO)(O4)C3C2=O)cc1 (stereo unspecified)	i	i	i	i	i
SMILES	MrgX1 allo act	RGS4 pot	MrgX1 ag	MrgX1 antag	RGS4 block
CCc1nc2ccccc2c(C(=O)Nc2ccc(F)cc2)c1C	i	i	i	i	i
C=CCn1c(SCCCC)nc(O)cc1=O	10*!	i	i	i	i
CC(=O)Nc1ccc(S(=O)(=O)N(C)CC(=O)OCCOc2cccc(C)c2)cc1	i	i	i	i	i
COC(=O)CCCC(=O)N1CCCC(CNS(=O)(=O)c2ccc(OC)cc2)C1 (stereo unspecified)	i	i	i	-4.6*	i
O=C(CCOc1ccccc1)Nc1ccccc1[N+](=O)[O-]	i	i	i	-5.4*	i
O=C(CCN1C(=O)c2ccccc2S1(=O)=O)N1CCN(c2ccccc2)CC1	i	i	i	i	i
Cc1ccc2cc(C(c3nnnn3CC3CCCO3)N3CCc4ccccc4C3)c(=O)[nH]c2c1 (stereo unspecified)	i	i	i	i	i
CCn1c(COc2ccc(=O)n(-c3ccccc3)n2)n[nH]c1=S	i	i	i	i	i
CC(CN1CCCC1)OC(=O)c1ccc(Br)cc1 (stereo unspecified)	i	i	i	i	i
C=C(CC1([C@@H](NP(=O)(c2ccccc2)c2ccccc2)[C@H]2C[C@@H]2CCCC)CC1)c1ccccc1	i	i	i	-4.8*	i
Cc1ccc(C)c(-n2c3nc(=O)[nH]c(=O)c-3cc3cc([N+](=O)[O-])ccc32)c1	i	x	34*	i	x
CC1CC=C2C(C#N)=C(N)C(C#N)(C#N)C(c3cccs3)C2C1 (stereo unspecified)	i	i	i	-5.6*	i
CCOC(=O)N1CCN(C(=O)CNC(=O)c2ccc(Cl)cc2)CC1	i	i	i	i	i
COc1cccc(CN2CCN(Cc3ccon3)CC2CCO)c1 (stereo unspecified)	i	i	i	i	i
CN(C)c1cc[n+](CC(=O)Nc2ccc(Oc3ccccc3)cc2)cc1	i	-9.1*	i	i	i
Cc1c(C(=O)O)sc2nc(-c3cccs3)cc(C(F)(F)F)c12	i	i	i	i	i
CC(C)Cc1ccc(C(C)C(N)=NCCc2ccccc2)cc1 (stereo unspecified)	i	-7.1*	i	i	i
CC1CCCCN1CCNC(=O)c1ccc2c(c1)N(Cc1cccc(Cl)c1)C(=O)c1ccccc1S2=O (stereo unspecified)	i	-8.2*	i	i	i
CSc1ccc(CN(C)C(=O)C(Cc2ccccc2)NC(=O)c2ccccc2)cc1 (stereo unspecified)	i	-7.3*	i	i	i
CC(C)Cn1c(-c2ccncc2)n[nH]c1=S	i	i	i	i	i
Cc1nc(C(=O)Nc2cc(F)cc(Cl)c2)sc1C1(C)CC(c2ccccc2)=NO1 (stereo unspecified)	i	i	i	i	i
CCCCN(C)C(=O)C1CCCN(S(=O)(=O)c2ccc3c(c2)CC(C)N3C(=O)C2CC2)C1 (stereo unspecified)	i	i	i	i	i
CC(C)c1ccc(N2C(=O)CSC23C(=O)N2CCCc4cccc3c42)cc1 (stereo unspecified)	i	-7.6*	i	i	i
O=C(NCc1cnc2ccccn12)C1CCC(=O)N(Cc2cccc(F)c2)C1 (stereo unspecified)	i	i	i	i	i

Compound activity (PubChem BioAssay)
